The source of these data is ChEMBL document CHEMBL3286264, “Discovery of novel and selective SIRT6 inhibitors” (J Med Chem, 2014).

Experiment [1] deals with T1, NAD-dependent protein deacylase sirtuin-6 (Homo sapiens, UniProt Q8N6T7). The experiment is described as follows: Inhibition of SIRT6 (unknown origin) at 200 uM by fluorescence-based assay.
Experiment [2] concerns the target T1, NAD-dependent protein deacylase sirtuin-6. The experiment is described as follows: Inhibition of SIRT6 (unknown origin). In outline:
(§1)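 Deacetylase activity measured with commercial fluorescence-based SIRT1, SIRT2 or SIRT6 kits per manufacturer's instructions. Compounds from 50 mM DMSO stocks, tested from 8 μM to 5 mM. IC50 derived by logarithmic nonlinear regression. Three independent determinations per compound.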

Experiment [3] concerns the target T2, NAD-dependent protein deacetylase sirtuin-1 (Homo sapiens, UniProt Q96EB6).
T2 sequence (Q96EB6 whole entry): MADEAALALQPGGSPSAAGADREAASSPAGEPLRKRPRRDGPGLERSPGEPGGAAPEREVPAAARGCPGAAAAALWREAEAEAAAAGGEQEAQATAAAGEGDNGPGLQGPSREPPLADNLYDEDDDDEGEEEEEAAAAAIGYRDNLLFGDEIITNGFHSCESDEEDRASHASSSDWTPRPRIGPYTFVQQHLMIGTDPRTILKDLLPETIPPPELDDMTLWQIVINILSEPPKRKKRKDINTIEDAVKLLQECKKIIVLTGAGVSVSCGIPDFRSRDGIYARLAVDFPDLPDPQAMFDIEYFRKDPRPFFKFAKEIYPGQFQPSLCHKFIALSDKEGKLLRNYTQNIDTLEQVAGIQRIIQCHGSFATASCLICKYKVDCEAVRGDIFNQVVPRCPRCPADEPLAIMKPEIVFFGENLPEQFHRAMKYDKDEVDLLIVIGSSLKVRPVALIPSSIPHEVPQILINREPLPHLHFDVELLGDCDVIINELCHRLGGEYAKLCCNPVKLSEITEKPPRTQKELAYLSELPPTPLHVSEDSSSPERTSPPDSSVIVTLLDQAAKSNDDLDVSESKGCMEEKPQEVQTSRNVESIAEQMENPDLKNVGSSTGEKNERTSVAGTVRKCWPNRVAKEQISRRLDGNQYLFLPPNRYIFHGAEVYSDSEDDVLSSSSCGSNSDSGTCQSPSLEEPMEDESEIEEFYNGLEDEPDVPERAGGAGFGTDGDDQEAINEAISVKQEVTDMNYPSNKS
The experiment can be described thus: Inhibition of SIRT1 (unknown origin). In outline: as §1

Experiment [4] concerns the target T3, NAD-dependent protein deacetylase sirtuin-2 (Homo sapiens, UniProt Q8IXJ6).
T3 sequence (Q8IXJ6 whole entry): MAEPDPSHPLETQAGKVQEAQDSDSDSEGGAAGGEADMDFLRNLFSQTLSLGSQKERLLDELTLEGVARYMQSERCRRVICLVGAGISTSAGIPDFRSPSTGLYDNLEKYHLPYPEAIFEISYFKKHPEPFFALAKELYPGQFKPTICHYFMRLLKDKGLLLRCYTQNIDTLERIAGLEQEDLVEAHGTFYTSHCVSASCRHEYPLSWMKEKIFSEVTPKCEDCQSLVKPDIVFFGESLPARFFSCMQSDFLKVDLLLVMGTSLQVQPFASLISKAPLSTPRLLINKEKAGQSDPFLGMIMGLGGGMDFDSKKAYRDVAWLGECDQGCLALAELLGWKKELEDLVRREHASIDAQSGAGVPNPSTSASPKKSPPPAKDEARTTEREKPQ
The experiment is described as follows: Inhibition of SIRT2 (unknown origin). In a few lines: as §1

The species named for experiment [5] is Homo sapiens. The experiment is described as follows: Selectivity ratio of IC50 for SIRT1 (unknown origin) to IC50 for SIRT6 (unknown origin). In outline: as §1
Experiment [6] is filed under the species Homo sapiens. The experiment can be described thus: Selectivity ratio of IC50 for SIRT2 (unknown origin) to IC50 for SIRT6 (unknown origin). In a few lines: as §1
Experiment [7] has as its target T1, NAD-dependent protein deacylase sirtuin-6. The experiment is described as follows: Inhibition of SIRT6 in human BxPC3 cells assessed as increase in H3K9 acetylation at 100 uM after 18 hrs by immunoblot analysis. The format is cell-based. The settings on record: BXPC-3. In outline: (§2)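 BxPC-3 cells plated 4 × 10^5 per well, adhered 24 h, then given 100 μM compound or matching DMSO (final DMSO 2–6‰) for varying times. Lysates (30 μg) resolved on 15% SDS-PAGE and immunoblotted for acetyl-H3K9 and total H3 with ECL. Acetyl-H3K9 normalized to total H3 and expressed as % versus vehicle-treated cells.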
On the technique in general: In western blotting, separated proteins are transferred to a membrane and probed.

Experiment [8] has the same target. The experiment is described as follows: Inhibition of SIRT6 in human BxPC3 cells assessed as increase in H3K9 acetylation at 100 uM after >18 hrs by immunoblot analysis. The format is cell-based. The note with it: BXPC-3. In outline: as §2
Experiment [9] deals with BXPC-3. The experiment is described as follows: Increase in [14C]-2-deoxy-D-glucose uptake in human BxPC3 cells at 200 uM after 18 hrs by scintillation counting analysis relative to control. The experiment is classed as functional. In a few lines: (§3)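 Human BxPC-3 or rat L6 cells (6 × 10^5/well) treated in triplicate for 18 h with 200 μM (final) compound in complete medium. Uptake measured with 0.5 mM 2-deoxy-D-glucose/[14C]-2-deoxy-D-glucose (0.5 μCi/well) in KRH buffer for 5 min at 37 °C. Cells lysed in 0.1% SDS for scintillation counting. Uptake in presence of cytochalasin B plus phloretin subtracted. Expressed relative to untreated.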

For a further experiment, the system named is L6. The experiment is described as follows: Increase in [14C]-2-deoxy-D-glucose uptake in rat L6 cells at 200 uM after 18 hrs by scintillation counting analysis relative to control. The experiment is classed as functional. In outline: as §3
Experiment [10] relates to BXPC-3. The experiment is described as follows: Increase in GLUT1 expression in human BxPC3 cells at 12.5 to 200 uM after 24 hrs by Western blotting analysis. The format is functional, cell-based. In a few lines:
(§4)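 BxPC-3 cells plated 4 × 10^5 per well and allowed to adhere 24 h. Treated either 24 h at the stated concentrations or for a time course at 200 μM. Lysed in Tris-HCl pH 7.5/NaCl/NP40 buffer. 30 μg protein run on 15% SDS-PAGE and transferred to PVDF. GLUT-1 and γ-tubulin detected by immunoblotting with ECL.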

The test system of experiment [11] is BXPC-3. The experiment can be described thus: Increase in GLUT1 expression in human BxPC3 cell surface at 100 uM after 24 hrs by flow cytometry. The format is functional, cell-based. In outline: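 BxPC-3 cells plated 4 × 10^5 per well, allowed to adhere 24 h, then exposed 24 h to 100 μM compound or DMSO vehicle. Cells trypsinized, fixed 10 min in 100% methanol at −20 °C, stained with anti-GLUT-1 antibody then anti-mouse IgG2a (each 30 min, 4 °C). Analysed by flow cytometry, 10.000 events/sample.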

The test system of experiment [12] is BXPC-3. The experiment is described as follows: Inhibition of PMA-induced TNF-alpha secretion in human BxPC3 cells at 100 uM incubated for overnight prior to stimulation of PMA for 24 hrs by ELISA. The experiment is classed as functional. The settings on record: BXPC-3, 24 h. In outline: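 BxPC-3 cells (3 × 10^5/well) allowed to adhere 24 h, then incubated overnight with 100 μM compound or vehicle. Stimulated 24 h with 25 ng/mL PMA. TNF-α in supernatants measured by DuoSet ELISA. Expressed as % inhibition.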
(In general: An ELISA detects its analyte on a solid surface through an enzyme-linked reagent.)

For experiment [13], the system named is BXPC-3. The experiment can be described thus: Increase in GLUT1 expression in human BxPC3 cells at 200 uM after 6 hrs by Western blotting analysis. The experiment is classed as functional, cell-based. In a few lines:
as §4

The structures appear in SMILES notation. The source made the active and inactive calls. The calls are words filed in the database; no cut-off is given here.

In general, inhibition refers to how much of the control response was suppressed. What is called IC50 is the point on the concentration scale where inhibition reaches its midpoint.

T1 sequence (Q8N6T7 whole entry): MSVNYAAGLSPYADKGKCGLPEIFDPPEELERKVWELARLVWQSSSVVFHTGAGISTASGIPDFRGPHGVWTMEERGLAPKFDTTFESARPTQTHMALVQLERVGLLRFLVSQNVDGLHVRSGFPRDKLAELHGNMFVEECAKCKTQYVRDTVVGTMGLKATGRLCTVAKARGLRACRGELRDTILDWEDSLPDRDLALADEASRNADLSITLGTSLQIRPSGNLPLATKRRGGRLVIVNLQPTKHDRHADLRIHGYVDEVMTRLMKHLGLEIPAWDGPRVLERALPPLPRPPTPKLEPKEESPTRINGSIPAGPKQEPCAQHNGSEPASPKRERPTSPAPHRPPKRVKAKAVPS

Turning to `Cc1nc(=O)c2c([nH]1)CC1CCC(C2)N1Cc1ccc2c(c1)CC(C)O2` (stereo unspecified), the inhibition entry in experiment [1] is “inactive”.
In turn, `O=c1[nH]c(=O)c2cc(S(=O)(=O)Nc3ccc(Oc4cccnc4)cc3)ccc2[nH]1` came in with an inhibition in experiment [1] of 100%. For the same compound, the values for the IC50 in experiment [2], in experiment [3] and in experiment [4] were 106 µM, 314 µM and 114 µM, respectively. In addition, the Ratio IC50 was determined as 2.96 in the experiment filed under Homo sapiens [5] and 1.07 in the experiment filed under Homo sapiens [6]. Moreover, in experiment [7], the inhibition entry is “Active”. Also, in experiment [8], the inhibition result is “inactive”. The “fold change (FC)” value amounted to 1.3 in the experiment with BXPC-3 [9] and 1.98 with L6. Besides, the outcome in the experiment on BXPC-3 [10] and in the experiment with BXPC-3 [11] was Active. This compound also came in with an inhibition at 100 µM with BXPC-3 [12] of 73%.
Regarding `O=c1cc(-c2ccccc2)[nH]c(=O)[nH]1`, the inhibition result in experiment [1] is “inactive”.
As to `CC1(CCC(=O)O)NC(=O)NC1=O` (stereo unspecified), the inhibition result in [1] is “inactive”.
Same read-out and setting: next, `CCOc1ccc(NC2SC(=O)NC2=O)cc1` (stereo unspecified): “inactive”.
In the case of `NC(=O)c1ccc[n+](CCCCCC[n+]2cccc(C(N)=O)c2)c1`, the inhibition entry in experiment [1] was “inactive”.
Consider `O=C(Nc1ccc(NS(=O)(=O)c2ccc(Oc3ccc([N+](=O)[O-])cc3)cc2)cc1)c1ccccc1`, for which the inhibition result in experiment [1] is “inactive”.
As for `O=C1NC(=O)C2(CCCCCC2)N1`, the inhibition result in experiment [1] is “inactive”.
In the case of `O=C(Nc1ccc(O)c(C(=O)O)c1)c1cccc(NC(=O)c2ccco2)c1`, the IC50 was 89 µM in [2], 1580 µM in [3] and 751 µM in experiment [4]. The values for the Ratio IC50 in the experiment listed under Homo sapiens [5] and in the experiment filed under Homo sapiens [6] were 17.7 and 8.44, respectively. Besides, the “fold change (FC)” value with BXPC-3 [9] is recorded as 1.11; with L6, 1.2. For the same compound, the outcome in the experiment on BXPC-3 [10] and in the experiment on BXPC-3 [11] was Active. This compound also displayed an inhibition at 100 µM in the experiment with BXPC-3 [12] of 50%.
Regarding `N=C(Nc1ccccc1)SC1CC(=O)N(c2ccc(C(=O)O)cc2)C1=O` (racemic), the inhibition in experiment [1] stood at 66%. In addition, the IC50 in experiment [2] is 181 µM; in [3], 3470 µM; in [4] it was 1740 µM. Also, the Ratio IC50 in the experiment filed under Homo sapiens [5] came out at 19.1; in the experiment filed under Homo sapiens [6], 9.63. The inhibition result in [7] was “Active”. For the same compound, the inhibition entry in experiment [8] was “inactive”. The “fold change (FC)” value was determined as 3.09 with BXPC-3 [9] and 1.55 in the experiment with L6. Besides, in the experiment on BXPC-3 [13], the outcome was Active. For the same compound, the inhibition at 100 µM in the experiment with BXPC-3 [12] worked out at 53%.
`O=C(CSc1nc[nH]n1)CSc1nc[nH]n1`: the inhibition entry in [1] was “inactive”.
As for `O=C(CSCc1ccc(Cl)c(Cl)c1)Nc1cnc(O)nc1O`, the inhibition entry in experiment [1] was “inactive”.
On the same count and under the same terms, next, `COc1ccc(OCC(O)Cn2c(NCCc3ccccc3)nc3c2c(=O)[nH]c(=O)n3C)cc1` (stereo unspecified): “inactive”.
The compound `O=C(NCc1nc(-c2cccnc2)n[nH]1)c1cnccn1` gave an inhibition in [1] of 12%. Also, the values for the half-maximal inhibitory concentration (IC50) in experiment [2], in experiment [3] and in [4] were 1340 µM, 1470 µM and 2290 µM, respectively. Besides, the figures for the Ratio IC50 in the experiment filed under Homo sapiens [5] and in the experiment filed under Homo sapiens [6] were 1.1 and 1.71, respectively.
